Laboratory results published in ChEMBL document CHEMBL3856186, “Partial Activation and Inhibition of TRPV1 Channels by Evodiamine and Rutaecarpine, Two Major Components of the Fruits of Evodia rutaecarpa” (J Nat Prod, 2016).
Calls of active or inactive are those of the source. No cut-off for these calls is given here.

How the values were obtained:
Format in all cases: cell-based
[1] = molecular target: Transient receptor potential cation channel subfamily V member 1 (Rattus norvegicus) (UniProt O35433); test: Partial antagonist activity at rat TRPV1 expressed in HEK293 cells assessed as effect on capsaicin-induced inward current at 0.6 uM by whole-cell patch clamp method (reference value: -151.2 +/- 33 pA/pF)
Sequence of Transient receptor potential cation channel subfamily V member 1 (Rattus norvegicus) (O35433 whole entry): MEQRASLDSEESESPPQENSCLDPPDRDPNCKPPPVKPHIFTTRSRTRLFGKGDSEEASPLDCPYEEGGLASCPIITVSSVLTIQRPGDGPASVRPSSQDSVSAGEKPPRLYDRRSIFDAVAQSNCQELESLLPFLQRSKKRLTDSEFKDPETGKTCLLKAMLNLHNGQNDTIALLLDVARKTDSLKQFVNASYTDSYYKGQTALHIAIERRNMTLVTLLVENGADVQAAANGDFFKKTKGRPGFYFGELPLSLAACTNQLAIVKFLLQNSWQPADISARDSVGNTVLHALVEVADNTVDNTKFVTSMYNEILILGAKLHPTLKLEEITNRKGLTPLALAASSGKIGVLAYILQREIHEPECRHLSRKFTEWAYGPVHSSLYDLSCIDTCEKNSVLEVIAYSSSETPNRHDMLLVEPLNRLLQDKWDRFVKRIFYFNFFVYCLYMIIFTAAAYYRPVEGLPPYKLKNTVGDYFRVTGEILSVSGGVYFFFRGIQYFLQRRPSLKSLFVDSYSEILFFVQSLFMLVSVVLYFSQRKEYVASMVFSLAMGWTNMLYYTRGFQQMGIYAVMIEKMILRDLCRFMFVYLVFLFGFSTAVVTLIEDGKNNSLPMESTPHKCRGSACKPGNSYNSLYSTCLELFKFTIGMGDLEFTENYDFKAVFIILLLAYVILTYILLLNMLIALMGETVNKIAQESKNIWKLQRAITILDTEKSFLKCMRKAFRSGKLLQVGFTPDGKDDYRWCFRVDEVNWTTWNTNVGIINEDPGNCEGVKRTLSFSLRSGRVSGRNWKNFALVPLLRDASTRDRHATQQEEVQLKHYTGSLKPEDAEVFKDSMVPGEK
In short: (§1)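 HEK293 cells transiently expressing rat TRPV1 (EGFP cotransfected) were patched in whole-cell mode 1 day post-transfection. Cells were held at −60 mV in Ca2+-containing standard bath (pH 7.4) at ~25 °C. Capsaicin-evoked peak current amplitude was quantified. Sigmoidal curve fitting gave EC50 or IC50 values.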

[2] = molecular target: Transient receptor potential cation channel subfamily V member 1 (Rattus norvegicus) (UniProt O35433); test: Partial antagonist activity at rat TRPV1 expressed in HEK293 cells assessed as effect on capsaicin-induced inward current at 0.1 uM by whole-cell patch clamp method (reference value: -480.7 +/- 96.9 pA/pF); in short: as §1
[3] = molecular target: Transient receptor potential cation channel subfamily V member 1 (Rattus norvegicus) (UniProt O35433); test: Partial antagonist activity at rat TRPV1 expressed in HEK293 cells assessed as effect on capsaicin-induced inward current at 0.1 uM by whole-cell patch clamp method (reference value: -[…] +/- […] pA/pF)
[4] = molecular target: Transient receptor potential cation channel subfamily V member 1 (Rattus norvegicus) (UniProt O35433); test: Partial antagonist activity at rat TRPV1 expressed in HEK293 cells assessed as effect on capsaicin-induced inward current at 1 uM by whole-cell patch clamp method (reference value: -151.2 +/- 33 pA/pF); in short: as §1
[5] = molecular target: Transient receptor potential cation channel subfamily V member 1 (Rattus norvegicus) (UniProt O35433); test: (§2) Partial antagonist activity at rat TRPV1 expressed in HEK293 cells assessed as effect on capsaicin current density at 0.5 uM pretreated for 180 sec followed by capsaicin addition at -60 mV holding potential in presence of extracellular calcium by whole-cell patch-clamp method (reference value: -327.4 +/- 52.3 pA/pF); in short: as §1
[6] = molecular target: Transient receptor potential cation channel subfamily V member 1 (Rattus norvegicus) (UniProt O35433); test: Partial antagonist activity at rat TRPV1 expressed in HEK293 cells assessed as inhibition of proton-induced channel current at 1 or 50 uM and -60 mV holding potential pretreated for 60 secs prior to proton-challenge by whole-cell patch clamp method (reference value: 185.1 +/- 38.6 pA/pF)
In short: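 Proton-activated currents were recorded in rat TRPV1-expressing HEK293 cells held at −60 mV in whole-cell mode, with bath buffered to pH 6 with 10 mM MES, at ~25 °C. Peak current amplitude was the read-out.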

[7] = molecular target: Transient receptor potential cation channel subfamily V member 1 (Rattus norvegicus) (UniProt O35433); test: as §2, with “1” for “0.5”; in short: as §1
[8] = molecular target: Transient receptor potential cation channel subfamily V member 1 (Rattus norvegicus) (UniProt O35433); test: Partial antagonist activity at rat TRPV1 expressed in HEK293 cells assessed as desensitization of capsaicin-induced inward current at 10 uM and -60 mV holding potential pretreated for 60 secs prior to capsaicin-challenge in absence of calcium by whole-cell patch-clamp method
In short: (§3)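 Whole-cell clamp at −60 mV was done on rat TRPV1-transfected HEK293 cells (1 day) using a calcium-free bath (5 mM EGTA, no CaCl2, pH 7.4) at ~25 °C. Capsaicin-evoked peak current was measured.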

[9] = molecular target: Transient receptor potential cation channel subfamily V member 1 (Rattus norvegicus) (UniProt O35433); test: Partial antagonist activity at rat TRPV1 expressed in HEK293 cells assessed as effect on capsaicin-induced inward current at 1 uM by whole-cell patch clamp method; in short: as §1
[10] = molecular target: Transient receptor potential cation channel subfamily V member 1 (Rattus norvegicus) (UniProt O35433); test: as §2, with “10” for “0.5”; in short: as §1
[11] = molecular target: Transient receptor potential cation channel subfamily V member 1 (Rattus norvegicus) (UniProt O35433); test: Partial antagonist activity at rat TRPV1 expressed in HEK293 cells assessed as effect on capsaicin-induced inward current at 1 uM by whole-cell patch clamp method (reference value: -431 +/- 43.1 pA/pF); in short: as §1
[12] = molecular target: Transient receptor potential cation channel subfamily V member 1 (Rattus norvegicus) (UniProt O35433); test: Desensitization of rat TRPV1 expressed in HEK293 cells at 10 uM for 30 sec at -60 mV holding potential in presence of extracellular calcium by whole-cell patch clamp method
In short: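 Rat TRPV1 cDNA and an EGFP reporter were cotransfected into HEK293 cells, with recording 1 day later. Whole-cell voltage clamp was run at room temperature (~25 °C) in standard bath (2 mM CaCl2, pH 7.4) with a KCl/MgATP/EGTA pipette solution. Steps from −100 to +100 mV (100 ms) gave I–V curves. Agonist was applied until desensitization, and peak current was scored. EC50 came from a sigmoidal fit.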

[13] = molecular target: Transient receptor potential cation channel subfamily V member 1 (Rattus norvegicus) (UniProt O35433); test: Partial antagonist activity at rat TRPV1 expressed in HEK293 cells assessed as effect on capsaicin current density at 10 uM at -60 mV holding potential in absence of extracellular calcium by whole-cell patch-clamp method (reference value: -2407.7 +/- 850.6 pA); in short: as §3
[14] = molecular target: Transient receptor potential cation channel subfamily V member 1 (Rattus norvegicus) (UniProt O35433); test: Partial antagonist activity at rat TRPV1 expressed in HEK293 cells assessed as effect on capsaicin-induced inward current at 10 uM by whole-cell patch clamp method (reference value: -327.4 +/- 52.3 pA/pF); in short: as §1
[15] = molecular target: Transient receptor potential cation channel subfamily V member 1 (Rattus norvegicus) (UniProt O35433); test: Partial antagonist activity at rat TRPV1 expressed in HEK293 cells assessed as effect on capsaicin-induced inward current at 1 uM by whole-cell patch clamp method (reference value: -7 +/- 2.6 pA/pF); in short: as §1
[16] = molecular target: Transient receptor potential cation channel subfamily V member 1 (Rattus norvegicus) (UniProt O35433); test: Partial antagonist activity at rat TRPV1 expressed in HEK293 cells assessed as effect on capsaicin-induced inward current at 0.6 uM by whole-cell patch clamp method (reference value: -[…] +/- […] pA/pF)
[17] = molecular target: Transient receptor potential cation channel subfamily V member 1 (Rattus norvegicus) (UniProt O35433); test: Partial antagonist activity at rat TRPV1 expressed in HEK293 cells assessed as effect on capsaicin-induced inward current at 1 uM by whole-cell patch clamp method (reference value: -[…] +/- […] pA/pF)
[18] = molecular target: Transient receptor potential cation channel subfamily V member 1 (Rattus norvegicus) (UniProt O35433); test: Partial antagonist activity at rat TRPV1 expressed in HEK293 cells assessed as effect on capsaicin-induced inward current at 10 uM by whole-cell patch clamp method (reference value: -151.2 +/- 33 pA/pF); in short: as §1
[19] = molecular target: Transient receptor potential cation channel subfamily V member 1 (Rattus norvegicus) (UniProt O35433); test: Partial antagonist activity at rat TRPV1 expressed in HEK293 cells assessed as effect on capsaicin-induced inward current at 10 uM by whole-cell patch clamp method (reference value: -480.7 +/- 96.9 pA/pF); in short: as §1
[20] = molecular target: Transient receptor potential cation channel subfamily V member 1 (Rattus norvegicus) (UniProt O35433); test: Partial antagonist activity at rat TRPV1 expressed in HEK293 cells assessed as effect on capsaicin-induced inward current at 0.6 uM by whole-cell patch clamp method (reference value: -327.4 +/- 52.3 pA/pF); in short: as §1

Activity [1]: -81.6 pA/pF | Activity [2]: -416 pA/pF | Activity [3]: -492 pA/pF | Activity [4]: -75 pA/pF | Activity [5]: -143 pA/pF | Activity [6]: -49.1 pA/pF | Activity [7]: -132 pA/pF | Activity [9]: -448 pA/pF | Activity [10]: -60.3 pA/pF | Activity [11]: -260 pA/pF | Activity [13]: -2400 pA/pF | Activity [14]: -160 pA/pF | Activity [15]: -81.7 pA/pF | Activity [16]: -528 pA/pF | Activity [17]: -370 pA/pF | Activity [18]: -172 pA/pF | Activity [19]: -256 pA/pF | Activity [20]: -208 pA/pF
SMILES: CN1c2ccccc2C(=O)N2CCc3c([nH]c4ccccc34)C21 (stereo not given)
Activity [8]: Active | Activity [12]: Active
